Experimental data as given in ChEMBL document CHEMBL1131469, “Novel non-peptide fibrinogen receptor antagonists. 1. Synthesis and glycoprotein IIb-IIIa antagonistic activities of 1,3,4-trisubstituted 2-oxopiperazine derivatives incorporating side-chain functions of the RGDF peptide” (J Med Chem, 1998).
pIC50: −log10 of the molar value. Peptide text beside a SMILES is read from it.

Target: Integrin alpha-IIb/beta-3 (Homo sapiens, UniProt P05106+P08514)
Assay: Ability to inhibit binding of biotin-labeled human fibrinogen to immobilized fibrinogen receptor purified from human erythroleukemia (HEL) cells.
Procedure, shortened: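 Purified GP IIb-IIIa (1 μg/mL, pH 7.4 Tris/NaCl/CaCl2 buffer) coated overnight at 4 °C, blocked with 3.5% BSA 2 h at 30 °C. Wells then incubated with 1 nM biotinylated fibrinogen plus graded compound concentrations, 3 h at 30 °C. IC50 from dose–response curves.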

Integrin alpha-IIb/beta-3, sequence (P05106 27-788 limits assumed): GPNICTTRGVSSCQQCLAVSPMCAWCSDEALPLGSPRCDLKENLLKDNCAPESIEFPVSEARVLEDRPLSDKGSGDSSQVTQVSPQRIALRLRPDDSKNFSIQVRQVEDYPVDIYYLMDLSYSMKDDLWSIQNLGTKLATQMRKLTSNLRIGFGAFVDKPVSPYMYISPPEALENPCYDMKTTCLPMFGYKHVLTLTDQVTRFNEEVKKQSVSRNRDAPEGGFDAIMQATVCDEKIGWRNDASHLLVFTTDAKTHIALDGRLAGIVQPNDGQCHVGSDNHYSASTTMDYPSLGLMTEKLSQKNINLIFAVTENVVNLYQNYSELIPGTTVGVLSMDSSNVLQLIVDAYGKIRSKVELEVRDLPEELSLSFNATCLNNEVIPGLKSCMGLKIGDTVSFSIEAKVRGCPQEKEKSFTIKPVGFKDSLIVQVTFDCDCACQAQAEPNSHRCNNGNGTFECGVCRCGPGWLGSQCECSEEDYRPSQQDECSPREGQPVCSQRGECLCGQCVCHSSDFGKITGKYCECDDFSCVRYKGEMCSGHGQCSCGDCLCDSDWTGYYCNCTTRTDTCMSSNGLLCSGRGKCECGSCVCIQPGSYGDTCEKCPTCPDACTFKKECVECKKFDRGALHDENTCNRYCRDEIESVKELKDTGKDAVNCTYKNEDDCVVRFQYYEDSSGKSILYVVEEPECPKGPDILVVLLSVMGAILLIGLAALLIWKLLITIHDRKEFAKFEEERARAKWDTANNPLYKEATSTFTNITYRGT
Integrin alpha-IIb/beta-3, sequence (P08514 32-887 limits assumed): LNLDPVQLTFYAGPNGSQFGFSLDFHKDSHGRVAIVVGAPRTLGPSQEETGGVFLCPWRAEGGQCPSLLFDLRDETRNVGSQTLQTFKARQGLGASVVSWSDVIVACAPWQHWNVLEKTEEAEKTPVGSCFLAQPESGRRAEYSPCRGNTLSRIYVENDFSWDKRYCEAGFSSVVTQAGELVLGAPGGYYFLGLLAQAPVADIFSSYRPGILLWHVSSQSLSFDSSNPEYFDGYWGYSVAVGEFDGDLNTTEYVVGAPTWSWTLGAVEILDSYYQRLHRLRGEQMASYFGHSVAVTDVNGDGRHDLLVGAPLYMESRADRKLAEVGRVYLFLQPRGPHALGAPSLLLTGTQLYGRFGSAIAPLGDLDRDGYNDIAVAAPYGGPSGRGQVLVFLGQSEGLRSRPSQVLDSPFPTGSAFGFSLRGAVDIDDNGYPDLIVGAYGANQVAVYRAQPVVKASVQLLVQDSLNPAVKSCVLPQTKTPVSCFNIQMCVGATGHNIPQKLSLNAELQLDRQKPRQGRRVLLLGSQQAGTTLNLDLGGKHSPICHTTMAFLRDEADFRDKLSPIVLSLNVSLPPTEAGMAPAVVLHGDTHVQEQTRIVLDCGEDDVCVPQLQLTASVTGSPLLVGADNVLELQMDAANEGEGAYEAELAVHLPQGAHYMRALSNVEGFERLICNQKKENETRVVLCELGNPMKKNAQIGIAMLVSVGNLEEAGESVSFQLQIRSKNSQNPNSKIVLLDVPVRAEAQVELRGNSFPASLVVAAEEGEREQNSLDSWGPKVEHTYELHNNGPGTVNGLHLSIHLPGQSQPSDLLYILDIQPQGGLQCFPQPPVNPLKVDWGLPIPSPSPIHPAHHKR
Integrin alpha-IIb/beta-3, sequence (P08514 891-1039 limits assumed): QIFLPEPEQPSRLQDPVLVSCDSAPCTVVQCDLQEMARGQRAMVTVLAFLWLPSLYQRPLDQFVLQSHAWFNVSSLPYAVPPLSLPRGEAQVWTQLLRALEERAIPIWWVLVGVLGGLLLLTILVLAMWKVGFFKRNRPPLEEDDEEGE

Row | SMILES | pIC50
1 | N=C(N)c1ccc(C(=O)NCC(=O)N2CCN(CC(=O)O)C(=O)[C@@H]2CCC(=O)O)cc1 | 9.68
2 | N=C(N)c1cccc(C(=O)NCC(=O)N2CCN(CC(=O)O)C(=O)[C@@H]2CC(=O)O)c1 | 6.89
3 | N=C(N)c1ccc(C(=O)NCC(=O)N2CCN(CC(=O)O)C(=O)[C@@H]2Cc2ccccc2)cc1 | 8.71
4 | COC(=O)C[C@@H]1C(=O)N(CC(=O)O)CCN1C(=O)CNC(=O)c1ccc(C(=N)N)cc1 | 7.79
5 | N=C(N)c1ccc(C(=O)NCC(=O)N2CCN(CC(N)=O)C(=O)[C@@H]2CC(=O)O)cc1 | 6.48
6 | N=C(N)c1ccc(C(=O)NCC(=O)N2CCN(CCC(=O)O)C(=O)[C@@H]2CC(=O)O)cc1 | 7.20
7 | COC(=O)CC[C@H]1C(=O)N(CC(=O)O)CCN1C(=O)CNC(=O)c1ccc(C(=N)N)cc1 | 9.54
8 | N=C(N)NCC1CCC(C(=O)NCC(=O)N2CCN(CC(=O)O)C(=O)[C@@H]2CC(=O)O)CC1 (stereo not given in full) | 7.70
9 | CN(C)C(N)=Nc1ccc(C(=O)NCC(=O)N2CCN(CC(=O)O)C(=O)[C@@H]2CC(=O)O)cc1 | 6.68
10 | N=C(N)NCCC[C@H](N)C(=O)NCC(=O)N[C@@H](CC(=O)O)C(=O)N[C@@H](Cc1ccccc1)C(=O)O (H-RGDF-OH) | 6.96
